Screening data deposited in PubChem BioAssay by The Scripps Research Institute Molecular Screening Center.
The list is not random: actives were taken first. Their share in the collection is about 1.4%.
RBBP9 inhibitor – human RBBP9 hydrolase inhibition; AID 1515; 220,000 compounds, 0.2% hits; recombinant RBBP9, FP-Rh probe fluorescence polarization; inhibition, % at 7.94 µM;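 active = inhibition above the campaign mean of all tested compounds plus 3 SD, cut at about 14% in these data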;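 note: plate controls were DMSO wells with RBBP9 for no effect and wells lacking RBBP9 protein for full effect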
Target sequence (O75884 whole entry, looked up): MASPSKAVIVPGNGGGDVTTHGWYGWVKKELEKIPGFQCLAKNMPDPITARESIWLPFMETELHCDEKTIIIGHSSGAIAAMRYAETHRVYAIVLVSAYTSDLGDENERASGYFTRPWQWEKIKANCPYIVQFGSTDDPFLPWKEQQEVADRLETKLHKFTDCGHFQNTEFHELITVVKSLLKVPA
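Measured by – fluorescence polarization · Test system – RBBP9 protein · Input – 2.5 µM RBBP9 dispensing solution, before mixing · Measure – percent inhibition from mP, scaled between DMSO and no-protein wells · Benchmarks – DMSO-treated enzyme wells and wells lacking RBBP9 · Times – preincubation 30 min plus labeling 45 min at 25 °C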
HTRA1 inh – blocks human HTRA1 serine peptidase; inhibition, % at 5.96 µM; Q92743; 340,000 compounds, 0.5% hits; recombinant HTRA1, FP-rhodamine activity-based probe, fluorescence polarization; in the data active = inhibition above about 36%;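 note: 0% = enzyme with DMSO and 100% = wells lacking enzyme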
SIAE inh – human SIAE inhibition, primary screen; Q9HAT2; SIAE FP-Rh probe binding, fluorescence polarization; inhibition, % at 9.66 µM; 370,000 compounds, 0.69% hits;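 active = inhibition above a cutoff: mean of compounds within the control limits plus 3 SD of those, cut at about 17% in these data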;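 note: 0% = plate median of compound wells and 100% = probe without SIAE protein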
mABHD4 FP – inhibits mouse alpha/beta hydrolase domain 4; AID 720543; inhibition, % at 8.92 µM; 370,000 compounds, 0.54% hits; Q8VD66; purified mABHD4, FP-Rh probe fluorescence polarization;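 active = inhibition exceeding the mean over every tested compound plus 3 SD, cut at about 30% in these data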;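 note: 0% = plate median of compound wells and 100% = S159A mutant with DMSO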
Target sequence (Q8VD66 whole entry, looked up, the tested form may be a part): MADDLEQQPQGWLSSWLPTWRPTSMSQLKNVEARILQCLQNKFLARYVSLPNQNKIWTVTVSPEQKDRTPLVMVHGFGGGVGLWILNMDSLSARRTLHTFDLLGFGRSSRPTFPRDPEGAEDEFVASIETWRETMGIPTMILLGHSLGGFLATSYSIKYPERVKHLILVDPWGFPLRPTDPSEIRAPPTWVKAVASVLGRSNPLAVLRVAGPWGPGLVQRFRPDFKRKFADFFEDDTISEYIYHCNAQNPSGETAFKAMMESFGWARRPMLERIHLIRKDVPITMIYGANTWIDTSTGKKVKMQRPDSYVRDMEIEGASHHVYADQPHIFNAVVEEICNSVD
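Assay system: Wild-type mouse ABHD4 protein | Medium: HEPES pH 7.0 buffer, 150 mM NaCl, 0.01% Pluronic F-127 | Incubation: Enzyme–compound pre-incubation 45 min, then probe 60 min, both 25 °C | Technique: Fluorescence polarization with parallel and perpendicular emission, 525/598 nm | Evaluation: % inhibition of FP-Rh probe binding versus controls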
mABHD4 conf – ABHD4 (mouse) inhibition, FP confirmation | shares compounds with mABHD4 FP | purified mABHD4, FP-Rh probe fluorescence polarization | inhibition, % at 8.92 µM | 1,800 compounds, 55% hits;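 active = mean inhibition across replicates above the hit cutoff set in the primary screen, cut at about 30% in these data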;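 note: 0% = wild-type ABHD4 with DMSO and 100% = catalytically dead S159A mutant with DMSO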
SIAE confirm – confirmation of human SIAE inhibitors; inhibition, % at 9.66 µM; shares compounds with SIAE inh; SIAE FP-Rh activity-based probe, fluorescence polarization; AID 1117263; 2,300 compounds, 13% hits;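 active = mean inhibition of the replicates above the hit cutoff set in the primary screen, cut at about 17% in these data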;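 note: 0% = SIAE with DMSO and probe and 100% = probe without SIAE; inhibitors lower polarization as more probe stays unbound to SIAE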
The depositor's hits bear a star; . = no result shown; + = active, no number.

SMILES	RBBP9 inhibitor	HTRA1 inh	SIAE inh	mABHD4 FP	mABHD4 conf	SIAE confirm
COc1cc(/C=C2\SC(N)=NC2=O)cc(OC)c1	.	-11	-7	-10	.	.
COc1cc(/C=N/Nc2nc3ccccc3[nH]2)cc(OC)c1O	11	12	18*	38*	26	16
COc1ccc(N2CCC(CNC(=S)Nc3ccc(C)cc3C)C2)cc1 (configuration not stated)	-5	8	2	5	.	.
COc1ccc(C(=O)OCC(=O)c2ccc3c(c2)NC(=O)CO3)cc1OC	.	1	-9	0	.	.
COc1c2occc2cc2ccc(=O)oc12	4	-6	-2	-3	.	.
CCCC(=O)NC(c1ccccc1OC)c1ccc2cccnc2c1O (configuration not stated)	-9	34	.	.	.	.
O=C(NCc1ccccc1)c1cc(C2COCCN2S(=O)(=O)c2ccccc2)on1 (configuration not stated)	.	.	5	-2	.	.
O=C(OCC#CCSc1nnc(-c2cccc(F)c2)o1)c1ccc(F)cc1	.	.	-2	-8	.	.
C/C(=N/Nc1ccnc2cc(Cl)ccc12)c1ccc(N)cc1	.	12	23*	30*	33*	13
CC(C)CC(NC(=O)OCc1ccccc1)C(=O)NCC(=O)NCC(=O)OCc1ccccc1 (configuration not stated)	.	.	-6	4	.	.
Oc1ccc(C=Nc2cccc3ccccc23)c(O)c1	.	19	3	30*	10	.
Clc1ccccc1N=Nc1ccccn1	.	27	20*	41*	5	4
COc1cccc(NC=C2C(=O)OC3(CCCCC3)OC2=O)c1	3	-6	1	21	.	.
O=C(O)Cc1c[nH]c2cccc(O)c12	-2	9	23*	53*	23	12
OCCC1CN(CC2CCCCC2)CCN1C1CCCC1 (configuration not stated)	.	2	-6	1	.	.
O=C(CN1C(=O)/C(=C2/SC(=S)N(CCS(=O)(=O)O)C2=O)c2ccccc21)Nc1cccc(Br)c1	.	-23	18*	60*	70*	5
COc1cccc(NC(=S)Nc2ccc(O)cc2)c1	1	26	17*	34*	20	5
COc1cc(CNc2ccc(O)cc2)cc(Br)c1OCc1ccccc1F	6	33	.	.	.	.
COc1ccc(OC)c(N/C(C)=C/C(=O)c2ccncc2)c1	.	13	21*	49*	1	3
Cc1cc(OC(=O)c2c(Cl)cc(Cl)cc2Cl)nc(C)n1	-7	3	3	1	.	.
Nc1nc(-c2ccco2)cs1	6	1	0	19	.	.
CC1=CC(=O)C=CC1=Nc1ccc(N(C)C)cc1	.	.	17*	64*	57*	12
Cc1ccc(C(=O)Nc2nc(-c3ccco3)c(-c3ccco3)s2)o1	.	5	41*	36*	-13	-19
COc1cc2c(oc(=O)c3cc(C)cc(OC)c32)c2c(C3OC(C)C(O)C(C)(O)C3O)ccc(O)c12 (configuration not stated)	.	7	-3	38*	14	.
COC(=O)c1ccc(=O)c2nc3/c(=C/O)c(O)cc(=O)c3[nH]c12	8	61*	47*	57*	59*	28*
SMILES	RBBP9 inhibitor	HTRA1 inh	SIAE inh	mABHD4 FP	mABHD4 conf	SIAE confirm
CCC(C(=O)Nc1ccccc1N1CCCC1)c1cccc(Cl)c1 (configuration not stated)	.	.	7	-10	.	.
O=C1C(=O)c2ccccc2C(O)=C1CC=C(Cl)Cl	.	15	1	38*	17	.
COc1ccccc1NC(=O)c1ccccc1NC(=O)c1ccccn1	.	-22	-6	-4	.	.
CCOC(=O)C1CCN(C2=C(NS(=O)(=O)c3ccc(Cl)cc3)C(=O)c3ccccc3C2=O)CC1	1	29	7	41*	58*	.
O=c1nc2s/c(=C\c3ccc(-c4ccccc4[N+](=O)[O-])o3)c(=O)n2nc1-c1ccccc1	-6	27	22*	40*	34*	6
COc1cc(/C=N/NC(=O)c2cccc(NC(=O)c3ccccc3C)c2)ccc1O	.	-9	7	7	.	.
O=c1cc(-c2ccc(O)cc2)oc2c1ccc1ccccc12	.	-16	-16	-12	.	.
Cc1ccc(CN2CCCCC(NC(=O)c3cccc(F)c3)C2=O)cc1 (configuration not stated)	.	.	-5	5	.	.
Clc1ccc2c(N/N=C/c3cccc(Br)c3)ccnc2c1	-10	-12	27*	32*	31*	35*
CCn1c(SCC(=O)N(C)C)nc2cc(S(=O)(=O)N3CCCCC3)ccc21	.	-6	3	-15	.	.
Cc1c(/C=N/Nc2nc3ccccc3[nH]2)c2ccccc2n1C	7	34	40*	41*	70*	20*
CCOC1=CC2=C(C(=O)C(Cl)=CC2=O)[C@@H]2CN(S(=O)(=O)c3ccc(C)cc3)[C@@H](c3ccccc3)[C@H]12	.	.	23*	89*	101*	18*
O=C1C=CC(=O)c2c(O)c(N3CCN(CCOCCO)CC3)c(Br)c(O)c21	.	31	24*	46*	72*	15
CCc1noc(C)c1C(=O)N1CCN(CC(=O)OC)CC1	.	.	7	-3	.	.
CC(=O)Oc1ccc2c(=O)c(Oc3ccccc3)coc2c1OC(C)=O	0	28	20*	37*	15	3
Nc1[nH]n(-c2ccccc2)c(=O)c1N=Nc1ccc2c(c1)OCCO2	4	28	9	30*	28	.
C/C(=N\NC(=O)COc1cccc(C)c1)c1ccc2ccccc2c1O	.	13	-3	49*	46*	.
CC(C)c1[nH]nc2c1C(c1ccc(F)cc1)N(Cc1ccccc1)C2=O (configuration not stated)	.	.	2	-6	.	.
Cc1ccc2nc(N(CCN(C)C)C(=O)C3CCN(S(=O)(=O)c4cccs4)CC3)sc2c1	.	5	1	9	.	.
O=C(O)C1=NN(c2cc(Cl)c(S(=O)(=O)O)cc2Cl)C(=O)C1	.	13	-3	15	.	.
O=C1NC[C@H](CC2CCCCC2)N(CCc2cccc(F)c2)C1=O	.	1	3	5	.	.
C=CCN(c1ccccc1OC)S(=O)(=O)c1ccc(Cl)c(C(=O)NCc2ccco2)c1	.	-8	-6	3	.	.
O=C(O)c1cccc(N/N=C/C2=C(Cl)c3cc(Cl)ccc3SC2)c1	3	-18	21*	30*	87*	31*
Cc1[nH]c2ccccc2c1N=Nc1ccccc1C(=O)O	-4	31	34*	56*	69*	10
CCN1C(=O)[C@H]2[C@@H](c3ccc(C)cc3)N[C@]3(CCCN(Cc4ccco4)C3=O)[C@H]2C1=O	.	3	0	8	.	.
Oc1ccc(Nc2ccc3ccccc3c2)cc1	.	.	20*	39*	56*	15
CCCC1=Nc2cc(C(=O)N3CCCC3)ccc2Sc2ccc(C)cc21	.	-37	-5	32*	27	.
